In assay [1] the test system is U138-MG. Put plainly: Cytotoxicity against human U138MG cells assessed as cell survival at 0.1 nM after 72 hrs by trypan blue dye based assay. Format: functional. The conditions noted are these: read-out: Survival.
Assay [2] relates to U138-MG. Put plainly: Cytotoxicity against human U138MG cells assessed as cell survival at 0.5 nM after 72 hrs by trypan blue dye based assay. Format: functional. The conditions noted are these: read-out: Survival.
In assay [3] the test system is U138-MG. The experiment in a line: Cytotoxicity against human U138MG cells assessed as cell survival at higher doses after 72 hrs by trypan blue dye based assay. Format: functional.
Assay [4] deals with U138-MG. The experiment in a line: Cytotoxicity against human U138MG cells assessed as decrease in cell viability after 72 hrs by trypan blue dye based assay. It counts as functional.
In assay [5] the test system is U138-MG. The experiment in a line: Cytotoxicity against human U138MG cells assessed as dose enhancement ratio at 0.1 nM after 72 hrs in presence of 2 Gy dose of proton irradiation by trypan blue dye based assay. Format: functional. The method in brief:
(§1)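 U-138 MG cells received the drug at 0.1, 0.5 or 1.0 nM, alone or combined with a 2 Gy proton exposure. Viable cell number was counted at 72 h. The dose enhancement ratio was calculated from combined versus single treatments.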

The subject of assay [6] is U138-MG. The experiment in a line: Cytotoxicity against human U138MG cells assessed as decrease in cell viability at 0.5 to 1 nM after 72 hrs in presence of 2 Gy dose of proton irradiation by trypan blue dye based assay. It counts as functional. The procedure, abridged:
as §1

Assay [7] relates to U138-MG. Put plainly: Induction of apoptosis in human U138MG cells at 0.1 nM after 72 hrs by Annexin V staining based flow cytometry. It counts as functional, cell-based. The method in brief:
(§2)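 U-138 MG cells were treated with 0.1 nM drug and analysed by flow cytometry at 72 h: annexin V binding for apoptosis and 7-AAD uptake for necrosis.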
For orientation: Flow cytometry measures light scatter and fluorescence of single cells or particles in a stream.

Assay [8] relates to U138-MG. Put plainly: Induction of necrosis in human U138MG cells at 0.1 nM after 72 hrs by 7-AAD staining based flow cytometry. It counts as functional, cell-based. The method in brief: as §2
For assay [9], the system named is U138-MG. Put plainly: Induction of apoptosis in human U138MG cells at 0.1 nM after 72 hrs in presence of 6 Gy dose of proton irradiation by Annexin V staining based flow cytometry. It counts as functional, cell-based.
Assay [10] concerns U138-MG. The experiment in a line: Induction of necrosis in human U138MG cells at 0.1 nM after 72 hrs in presence of 6 Gy dose of proton irradiation by 7-AAD staining based flow cytometry. Format: functional, cell-based.
For assay [11], the system named is U138-MG. The experiment in a line: Induction of apoptosis in human U138MG cells assessed as dose enhancement ratio at 0.1 nM after 72 hrs in presence of 2 Gy dose of proton irradiation by Annexin V staining based flow cytometry. Format: functional. The method in brief:
(§3)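 Flow cytometry of U-138 MG cells 72 h after 0.1 nM drug combined with 2 Gy protons: annexin V for apoptosis, 7-AAD for necrosis. The enhancement ratio was derived against single treatments.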

Assay [12] relates to U138-MG. The experiment in a line: Induction of necrosis in human U138MG cells assessed as dose enhancement ratio at 0.1 nM after 72 hrs in presence of 2 Gy dose of proton irradiation by 7-AAD staining based flow cytometry. It counts as functional. The method in brief:
as §3

Assay [13] has as its system U138-MG. The experiment in a line: Anticlonogenic activity against human U138MG cells assessed as decrease in cell survival after 14 days by methylene blue staining based method. Conditions: 336 h. Format: functional. The method in brief: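 Clonogenic survival of U-138 MG human glioblastoma cells after drug exposure alone. Colonies of 50 or more cells were counted 14 days after exposure, and survival curves were calculated from the counts.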

Assay [14] has as its system U138-MG. Put plainly: Anticlonogenic activity against human U138MG cells assessed as decrease in cell survival pretreated for 2 hrs followed by 1 to 8 Gy dose of proton irradiation measured after 10 to 14 days by methylene blue staining based method. It counts as functional. Conditions: light or radiation study. The procedure, abridged: (§4)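 U-138 MG cells were exposed to 0.001 nM drug before proton irradiation at 1–8 Gy. Colonies of at least 50 cells were counted 14 days after exposure, and survival fractions and curves were derived.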

For assay [15], the system named is U138-MG. The experiment in a line: Anticlonogenic activity against human U138MG cells assessed as cell survival at 0.001 nM pretreated for 2 hrs followed by 1 to 8 Gy dose of proton irradiation measured after 10 to 14 days by methylene blue staining based method. Format: functional. The conditions noted are these: light or radiation study, read-out: Survival. The procedure, abridged: as §4

Assay [16] has as its system U138-MG. Put plainly: Anticlonogenic activity against human U138MG cells assessed as dose enhancement ratio pretreated for 2 hrs followed by 1 to 8 Gy dose of proton irradiation measured after 10 to 14 days by methylene blue staining based method. Format: functional. The method in brief:
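U-138 MG clonogenic assay: cells were pretreated with 0.001 nM drug, then given 1–8 Gy protons. Colonies of 50 or more cells were counted at 14 days. The ratio compares the combined survival fraction with that expected from each modality given separately.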

Structures are written as SMILES. Calls of active or inactive are those of the source. No cut-off for these calls is given here.

In general, IC50 refers to the concentration that gives 50% inhibition. As to `COC(=O)c1cc2c([nH]1)C(=O)C=C1N(C(=O)c3cc4cc(OC)c(OC)c(OC)c4[nH]3)C[C@H]3C[C@]123` [DUOCARMYCIN], in the assay with U138-MG [1], the viability at 0.0001 µM stood at 65%. Also, the viability at 0.0005 µM in the assay on U138-MG [2] was 25%. The outcome in the assay with U138-MG [3], with U138-MG [6], in the assay with U138-MG [7] and in the assay on U138-MG [8] was Active. Besides, the Activity result in the assay with U138-MG [4] was “Dose-dependent effect”. Also, the values for the IC50 in the assay on U138-MG [4], with U138-MG [13] and in the assay with U138-MG [14] were 0.4 nM, 0.0018 nM and 0.443 nM, respectively. Besides, the Ratio is given as 1.6 in the assay with U138-MG [5], 2.5 in the assay on U138-MG [11], 4 in the assay with U138-MG [12] and 2.17 in the assay with U138-MG [16]. The result with U138-MG [9] and in the assay with U138-MG [10] was inactive. Also, the viability at 1 pM in the assay with U138-MG [15] was found to be 54%.

Source of the values: ChEMBL document CHEMBL4229393, “Duocarmycin SA, a potent antitumor antibiotic, sensitizes glioblastoma cells to proton radiation” (Bioorg Med Chem Lett, 2018).
